# Assay results reported in ChEMBL document CHEMBL2203123, “Synthesis and biological evaluation of some hydrazone derivatives as new anticandidal and anticancer agents” (Eur J Med Chem, 2012).
# Legend:
# Salmonella typhimurium [1] = assay: Genotoxicity against Salmonella typhimurium TA98 assessed as fold increase in revertants at 2.5 mg/ml after 90 mins by Ames MPF test in absence of S9 fraction relative to baseline; assay type: toxicity, organism-based; settings: salmonella enterica subsp. enterica serovar typhimurium, 1.5 h
# Summary of the method: (§1)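 Ames MPF fluctuation test, TA98 and TA100: overnight cultures reincubated 90 min, then exposed 90 min at 37 °C to compounds at 0.156-5 mg/mL (in DMSO) with or without 4.5% v/v S9; indicator medium added, 48 wells per sample scored yellow after 48 h, triplicate. Fold over baseline = mean positive wells / (mean of DMSO control + 1 SD).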
# Salmonella typhimurium [2] = assay: Genotoxicity against Salmonella typhimurium TA98 assessed as fold increase in revertants at 0.3125 mg/ml after 90 mins by Ames MPF test in absence of S9 fraction relative to baseline; assay type: toxicity, organism-based; settings: salmonella enterica subsp. enterica serovar typhimurium, 1.5 h; summary of the method: as §1
# Salmonella typhimurium [3] = assay: Genotoxicity against Salmonella typhimurium TA100 assessed as fold increase in revertants at 0.3125 mg/ml after 90 mins by Ames MPF test in absence of S9 fraction relative to baseline; assay type: toxicity, organism-based; settings: salmonella enterica subsp. enterica serovar typhimurium, 1.5 h; summary of the method: as §1
# Salmonella typhimurium [4] = assay: Genotoxicity against Salmonella typhimurium TA100 assessed as fold increase in revertants at 2.5 mg/ml after 90 mins by Ames MPF test in presence of S9 fraction relative to baseline; assay type: toxicity, organism-based; settings: salmonella enterica subsp. enterica serovar typhimurium, s9, 1.5 h; summary of the method: as §1
# Salmonella typhimurium [5] = assay: Genotoxicity against Salmonella typhimurium TA100 assessed as fold increase in revertants at 0.625 mg/ml after 90 mins by Ames MPF test in absence of S9 fraction relative to baseline; assay type: toxicity, organism-based; settings: salmonella enterica subsp. enterica serovar typhimurium, 1.5 h; summary of the method: as §1
# Salmonella typhimurium [6] = assay: Genotoxicity against Salmonella typhimurium TA98 assessed as fold increase in revertants at 0.3125 mg/ml after 90 mins by Ames MPF test in presence of S9 fraction relative to baseline; assay type: toxicity, organism-based; settings: salmonella enterica subsp. enterica serovar typhimurium, s9, 1.5 h; summary of the method: as §1
# Candida albicans [7] = assay: Antifungal activity against Candida albicans clinical isolate after 24 hrs by microdilution susceptibility assay; assay type: functional
# Summary of the method: (§2)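 Broth microdilution in Mueller Hinton Broth, compounds from DMSO stocks diluted serially; inocula standardized to 10^6 CFU/mL (McFarland 0.5) from overnight MHB cultures. Plates held 37 °C for 24 h; MIC taken as first well without turbidity, aided by 1% tetrazolium violet added for 3 h at 37 °C. Ketoconazole reference.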
# [8] = Genotoxicity against Salmonella typhimurium TA1535/pSK1002 assessed as induction ratio at 0.63 mg/ml by umuC assay in presence of S9 fraction; assay type: toxicity, organism-based; settings: salmonella enterica subsp. enterica serovar typhimurium, Salmonella typhimurium TA1535/pSK1002 with S9 fraction
# Summary of the method: (§3)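 umuC Easy CS: TA1535/pSK1002 grown overnight in ampicillin TG medium at 37 °C, then exposed 2 h at 37 °C to compounds at 5, 2.5, 1.25, 0.63 mg/mL with or without S9. Diluted into fresh medium for 2 h growth (OD600), then β-galactosidase with ONPG 30 min at 28 °C, OD420. Positive controls 2-aminoanthracene (+S9), […] (−S9).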
# Salmonella typhimurium [9] = assay: Genotoxicity against Salmonella typhimurium TA98 assessed as fold increase in revertants at 1.25 mg/ml after 90 mins by Ames MPF test in absence of S9 fraction relative to baseline; assay type: toxicity, organism-based; settings: salmonella enterica subsp. enterica serovar typhimurium, 1.5 h; summary of the method: as §1
# Nakaseomyces glabratus [10] = assay: Antifungal activity against Candida glabrata Osmangazi University clinical isolate after 24 hrs by microdilution susceptibility assay; assay type: functional; summary of the method: as §2
# Salmonella typhimurium [11] = assay: Genotoxicity against Salmonella typhimurium TA100 assessed as fold increase in revertants at 1.25 mg/ml after 90 mins by Ames MPF test in absence of S9 fraction relative to baseline; assay type: toxicity, organism-based; settings: salmonella enterica subsp. enterica serovar typhimurium, 1.5 h; summary of the method: as §1
# Salmonella typhimurium [12] = assay: Genotoxicity against Salmonella typhimurium TA1535/pSK1002 assessed as induction ratio at 0.63 mg/ml by umuC assay in absence of S9 fraction; assay type: toxicity, organism-based; settings: salmonella enterica subsp. enterica serovar typhimurium; summary of the method: as §3
# Salmonella typhimurium [13] = assay: Genotoxicity against Salmonella typhimurium TA100 assessed as fold increase in revertants at 0.156 mg/ml after 90 mins by Ames MPF test in absence of S9 fraction relative to baseline; assay type: toxicity, organism-based; settings: salmonella enterica subsp. enterica serovar typhimurium, 1.5 h; summary of the method: as §1
# Salmonella typhimurium [14] = assay: Genotoxicity against Salmonella typhimurium TA98 assessed as fold increase in revertants at 1.25 mg/ml after 90 mins by Ames MPF test in presence of S9 fraction relative to baseline; assay type: toxicity, organism-based; settings: salmonella enterica subsp. enterica serovar typhimurium, s9, 1.5 h; summary of the method: as §1
# Nakaseomyces glabratus [15] = assay: Antifungal activity against Candida glabrata Anadolu University clinical isolate after 24 hrs by microdilution susceptibility assay; assay type: functional; summary of the method: as §2
# Salmonella typhimurium [16] = assay: Genotoxicity against Salmonella typhimurium TA1535/pSK1002 assessed as growth factor ratio at 1.25 mg/ml by umuC assay in presence of S9 fraction; assay type: toxicity, organism-based; settings: salmonella enterica subsp. enterica serovar typhimurium; summary of the method: as §3
# Salmonella typhimurium [17] = assay: Genotoxicity against Salmonella typhimurium TA100 assessed as fold increase in revertants at 0.625 mg/ml after 90 mins by Ames MPF test in presence of S9 fraction relative to baseline; assay type: toxicity, organism-based; settings: salmonella enterica subsp. enterica serovar typhimurium, s9, 1.5 h; summary of the method: as §1
# Salmonella typhimurium [18] = assay: Genotoxicity against Salmonella typhimurium TA1535/pSK1002 assessed as growth factor ratio at 5 mg/ml by umuC assay in presence of S9 fraction; assay type: toxicity, organism-based; settings: salmonella enterica subsp. enterica serovar typhimurium; summary of the method: as §3
# Candida albicans [19] = assay: Antifungal activity against Candida albicans ATCC 90028 after 24 hrs by microdilution susceptibility assay; assay type: functional; settings: ATCC 90028, 24 h; summary of the method: as §2
# Salmonella typhimurium [20] = assay: Genotoxicity against Salmonella typhimurium TA100 assessed as fold increase in revertants at 1.25 mg/ml after 90 mins by Ames MPF test in presence of S9 fraction relative to baseline; assay type: toxicity, organism-based; settings: salmonella enterica subsp. enterica serovar typhimurium, s9, 1.5 h; summary of the method: as §1
# NIH3T3 = assay: Cytotoxicity against mouse NIH/3T3 cells after 24 hrs by XTT assay; assay type: cell-based; settings: NIH3T3, 24 h
# Summary of the method: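 Mouse NIH3T3 fibroblasts grown in DMEM with fetal calf serum, penicillin/streptomycin, 37 °C, 5% CO2; 20,000 cells/well, treated after 24 h with 0.00316 µM-10 mM compound for 24 h. Viability via XTT (3 h, OD 480 nm, reference 680 nm); % inhibition computed and IC50 fitted by non-linear regression.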
# Pichia kudriavzevii = assay: Antifungal activity against Candida krusei NRRL Y-7179 after 24 hrs by microdilution susceptibility assay; assay type: functional; settings: NRRL Y-7179, 24 h; summary of the method: as §2
# [21] = Genotoxicity against Salmonella typhimurium TA1535/pSK1002 assessed as induction ratio at 2.5 mg/ml by umuC assay in absence of S9 fraction; assay type: toxicity, organism-based; settings: salmonella enterica subsp. enterica serovar typhimurium, Salmonella typhimurium TA1535/pSK1002 without S9 fraction; summary of the method: as §3
Structure (SMILES),fold change (FC) (Salmonella typhimurium [1]),fold change (FC) (Salmonella typhimurium [2]),fold change (FC) (Salmonella typhimurium [3]),fold change (FC) (Salmonella typhimurium [4]),fold change (FC) (Salmonella typhimurium [5]),fold change (FC) (Salmonella typhimurium [6]),MIC (Candida albicans [7]) [mg/L],fold induction at 0.63 mg/ml [8],fold change (FC) (Salmonella typhimurium [9]),MIC (Nakaseomyces glabratus [10]) [mg/L],fold change (FC) (Salmonella typhimurium [11]),Ratio (Salmonella typhimurium [12]),fold change (FC) (Salmonella typhimurium [13]),fold change (FC) (Salmonella typhimurium [14]),MIC (Nakaseomyces glabratus [15]) [mg/L],Ratio (Salmonella typhimurium [16]),fold change (FC) (Salmonella typhimurium [17]),Ratio (Salmonella typhimurium [18]),MIC (Candida albicans [19]) [mg/L],fold change (FC) (Salmonella typhimurium [20]),also measured
CN(C)c1ccc(/C=N/NC(=O)CSc2nnnn2C)cc1,0,1.27,1.19,0.15,1.38,0.57,125,0.704,0.64,500,1,1.36,1.9,0.86,50,1.538,0.18,2.82,50,0.26,IC50 (NIH3T3): 316 µM; MIC (Pichia kudriavzevii): 62.5 mg/L; fold induction at 2.5 mg/ml [21]: 0.88
Cn1nnnc1SCC(=O)N/N=C/c1ccc(O)cc1,0.13,0.13,0.41,0.63,0.66,0.53,500,0.797,0.13,1000,0.91,1.181,0.66,0.63,500,1.277,0.7,2.139,1000,0.59,IC50 (NIH3T3): 632 µM; MIC (Pichia kudriavzevii): 500 mg/L; fold induction at 2.5 mg/ml [21]: 0.979
COc1ccc(/C=N/NC(=O)CSc2nnnn2C)cc1,0.33,0.16,0.4,0.62,0.3,0.84,500,0.814,0.33,500,0.2,1.357,0.7,0.53,125,1.294,0.89,2.261,500,0.81,IC50 (NIH3T3): > 10000 µM; MIC (Pichia kudriavzevii): 125 mg/L; fold induction at 2.5 mg/ml [21]: 1.04
Cn1nnnc1SCC(=O)N/N=C/c1ccccc1[N+](=O)[O-],1.96,1.63,1.67,2.2,0.83,1.22,500,1.23,2.78,500,1.33,1.509,1.67,2,250,0.879,1.28,0.913,62.5,1.93,IC50 (NIH3T3): 2020 µM; MIC (Pichia kudriavzevii): 125 mg/L; fold induction at 2.5 mg/ml [21]: 1.63
Cn1nnnc1SCC(=O)N/N=C/c1ccccc1F,0.95,1.59,0.06,0.95,0.23,0.71,125,0.936,0.32,250,0.29,1.312,0.23,1.28,250,1.163,0.66,2.579,500,0.88,IC50 (NIH3T3): 2000 µM; MIC (Pichia kudriavzevii): 500 mg/L; fold induction at 2.5 mg/ml [21]: 0.779
